Source: ChEMBL document CHEMBL1142191, “Isolation and characterization of human immunodeficiency virus type 1 resistant to the small-molecule CCR5 antagonist TAK-652” (Antimicrob Agents Chemother, 2007)
The source made the active and inactive calls. The rule behind the calls is not given here.

What was measured:
[1] = system: Human immunodeficiency virus 1; experiment: Antiviral activity in long term culture of HIV1 KK infected PBMCs after 67 passages assessed as p24 antigen levels at escalating concentrations; assay type: functional, organism-based; settings: Human immunodeficiency virus 1, KK
Method in brief: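 PHA-stimulated PBMCs (5 × 10^6) were infected with R5 clinical isolate KK (100 ng p24) and held compound-free for 2 days at 37°C, then washed. Culture started at 0.2 nM drug and was passaged weekly with fresh same-donor PBMCs. Drug was escalated when treated-culture supernatant p24 (ELISA) exceeded 50% of a parallel untreated control at two consecutive passages.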

[2] = system: Human immunodeficiency virus 1; experiment: Ratio of IC50 for HIV1 KK infected PBMC to IC50 for compound treated HIV1 KK infected PBMC after 67 passages; assay type: functional
Method in brief: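 PHA-stimulated PBMCs infected with the passage-67 escape virus (1,400 CCID50, 4 h) were washed and exposed to 0.1–10,000 nM compound, split 1:2 on day 4, and read for day-7 supernatant p24 by ELISA. Triplicate wells in two donor experiments. Fold change = […].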

[3] = system: Human immunodeficiency virus 1; experiment: Inhibition of HIV1 KK infected PBMC; assay type: functional, organism-based; settings: Human immunodeficiency virus 1, KK
[4] = system: Human immunodeficiency virus 1; experiment: Antiviral activity in long term culture of HIV1 KK infected PBMCs after 56 passages assessed as p24 antigen levels; assay type: functional, organism-based; settings: Human immunodeficiency virus 1, KK
Method in brief: (§1)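 Viruses were isolated at the stated passage from the drug-escalation culture and from the parallel untreated culture, then propagated once in PBMCs. PHA-stimulated PBMCs were infected with 1,400 CCID50 for 4 h, washed, and seeded with 0.1–10,000 nM compound. Cells were split 1:2 on day 4, and supernatant p24 was read by ELISA on day 7. Triplicate wells, two experiments with different donors; IC50 from a logistic least-squares fit.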

[5] = system: Human immunodeficiency virus 1; experiment: Inhibition of R5 HIV1 replication at 5 uM; assay type: functional, organism-based
[6] = system: Human immunodeficiency virus 1; experiment: Antiviral activity in long term culture of HIV1 KK infected PBMCs after 8 passages assessed as p24 antigen levels; assay type: functional, organism-based; settings: Human immunodeficiency virus 1, KK; method in brief: as §1
[7] = system: Human immunodeficiency virus 1; experiment: Antiviral activity in long term culture of HIV1 KK infected PBMCs after 43 passages assessed as p24 antigen levels; assay type: functional, organism-based; settings: Human immunodeficiency virus 1, KK; method in brief: as §1

CC(=O)N1CCC(C(=O)N(CCCN2CCC(Cc3ccc(C(N)=O)cc3)CC2)c2ccc(C)c(Cl)c2)CC1
IC50 [1]: 1.3 nM
Ratio IC50 [2]: 1.6

Cc1ccc(-c2ccc3c(c2)C=C(C(=O)Nc2ccc(C[N+](C)(C)C4CCOCC4)cc2)CCC3)cc1.[Cl-]
IC50 [1]: 77 nM
Ratio IC50 [2]: 37

CCCCOCCOc1ccc(-c2ccc3c(c2)/C=C(/C(=O)Nc2ccc([S@@+]([O-])Cc4cncn4CCC)cc2)CCCN3CC(C)C)cc1.CS(=O)(=O)O [CENICRIVIROC MESYLATE]
IC50 [1]: > 10000 nM
IC50 [3]: 0.14 nM
IC50 [4]: 67 nM
Ratio IC50 [2]: >230000
Activity [5]: Active
IC50 [6]: 0.24 nM
IC50 [7]: 0.2 nM
